PubChem BioAssay
Active and inactive are the calls of the source.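 The calls were made as follows, unless noted: active = compounds giving at least 50% inhibition in the cell-based MKP-3 phosphatase rescue imaging test; inactive = the rest.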

Tests used:
[1] = inhibitors of TNFa-induced NFkB p65 translocation, primary screen, imaging, HUVEC, MLSMR starter and 10KST1 sets (AID 438;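 active = inhibition above 20% together with a positive visual image hit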;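 also: compound added about 3h40 before a 20 min TNFalpha stimulation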;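 as to inhibition: signal is the nuclear over cytoplasmic p65 intensity ratio per well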); conditions: HUVEC TNFa-induced p65 nuclear translocation; cell count: measured here: nuclei count (cytotoxicity indicator), at 2.08 µM; inhibition: at 2 µM, stronger effect = higher value, 0% TNFa-plus-vehicle, 100% no-TNFa wells
[2] = inhibitors of E-selectin induction by TNFa, primary screen, imaging, HUVEC, immunofluorescence, MLSMR starter and 10KST1 sets (AID 487;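 active = visually confirmed hit in the image check and inhibition above 20%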;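 as to inhibition: signal is fraction of cell area covered by stained E-selectin grains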;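 as to nuclei count: 100% = median nuclei count of all wells on the same plate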); conditions: HUVEC TNFalpha-induced E-selectin immunofluorescence imaging, at 2 µM; inhibition: stronger effect = higher value; nuclei count: measured here: cell number, toxicity
[3] = DUSP6 inhibitors restoring Erk phosphorylation by chemical complementation, primary imaging in DUSP6-transfected HeLa (AID 609); conditions: HeLa MKP-3 transfected, phospho-Erk imaging KS statistic, at 10 µM, cells stimulated with TPA for 15 min;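 as to inhibition: phospho-Erk level distribution per well compared with pooled transfected vehicle control wells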
[4] = target: Dual specificity protein phosphatase 6 (Homo sapiens) (UniProt Q16828); assay: as above; conditions: HeLa MKP-3 transfected, phospho-Erk imaging KS statistic; at 10 µM; stronger effect = higher value; cells stimulated with TPA for 15 min
[5] = target: Voltage-gated potassium channel subunit beta-2 (Rattus norvegicus) (UniProt P62483); assay: KvBeta enzyme negative modulators, primary screen, biochemical, NADPH fluorescence (AID 622;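 active = fluorescence slope higher than the sample average by over 3 SD, cut at about -0.22 in these data, passing the limit was not always enough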;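 also: slope of raw intensity against log time taken from 70 to 1610 s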); conditions: recombinant KvBeta, 4-cyanobenzaldehyde reduction, at 10 µM, stronger effect = higher value
[6] = target: Voltage-gated potassium channel subunit beta-2 (Rattus norvegicus) (UniProt P62483); assay: KvBeta positive modulators, primary screen, biochemical, NADPH fluorescence (AID 623;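 active = NADPH fluorescence slope more negative than the mean of all samples by about 3 SD, 99.7% confidence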;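 also: fluorescence intensity change per second fitted from 20 to 320 s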); conditions: Recombinant KvBeta, NADPH fluorescence decrease slope, 10 min; at 10 µM; stronger effect = lower value
[7] = target: Alpha-2C adrenergic receptor (Homo sapiens) (UniProt P18825); assay: modulators of alpha2C/GIRK thallium flux, primary screen, cell-based, HEK293 alpha2C/GIRK1/2 (AID 624;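 active = fluorescence slope after compound addition differing from the mean of all screened samples at 99.7% confidence, in either direction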;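 also: slope of fluorescence ratio to pre-addition baseline per second over 15 to 24 s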); conditions: thallium flux BTC fluorescence, at 10 µM, actives lie on both sides
[8] = inhibitors of larval lipid processing in zebrafish, primary screen, whole organism, PED6 fluorescence, gall bladder and intestine (AID 686;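 active = a full or partial loss of lipid-probe fluorescence in the fish gall bladder, intestine or both, judged by eye; inactive = no fluorescence loss, or compound toxic to the fish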;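 also: larvae 5 to 7 days old with five fish per well; signal comes from phospholipase A2 cleavage of quenched PED6 carried via bile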); conditions: Zebrafish larvae PED6 lipid processing, fluorescence scoring; screened at 20 µM (by protocol)
How it was run: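 Incubation: overnight exposure of larvae to compound plus PED6 / Test system: live zebrafish larvae aged 5-7 days, whole organism / Amount: 5 larvae per well / Read-out basis: visual per-well fluorescence inhibition score / Signal: visual fluorescence microscopy scoring of gall bladder, gut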

[9] = inhibitors of Chlamydomonas gravitaxis, primary screen, whole organism, Chlamydomonas reinhardtii, WT vs cilia-less mutant, absorbance, 96-well (AID 463189;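 active = inhibition at or above 50% relative to wild type and mutant plate controls; inactive = inhibition below 50%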;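 also: 0% = wild type cc124 cells in DMSO and 100% = ciliumless bld1 mutant cells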); conditions: OD600 absorbance, 2 days, at 10 µM, stronger effect = higher value
[10] = measured here: cell density z-score
[11] = measured here: nuclear c-Myc green intensity z-score
[12] = measured here: nuclear pErk red intensity z-score, stronger effect = higher value

Chain of Dual specificity protein phosphatase 6 (Homo sapiens) (Q16828 whole entry, looked up): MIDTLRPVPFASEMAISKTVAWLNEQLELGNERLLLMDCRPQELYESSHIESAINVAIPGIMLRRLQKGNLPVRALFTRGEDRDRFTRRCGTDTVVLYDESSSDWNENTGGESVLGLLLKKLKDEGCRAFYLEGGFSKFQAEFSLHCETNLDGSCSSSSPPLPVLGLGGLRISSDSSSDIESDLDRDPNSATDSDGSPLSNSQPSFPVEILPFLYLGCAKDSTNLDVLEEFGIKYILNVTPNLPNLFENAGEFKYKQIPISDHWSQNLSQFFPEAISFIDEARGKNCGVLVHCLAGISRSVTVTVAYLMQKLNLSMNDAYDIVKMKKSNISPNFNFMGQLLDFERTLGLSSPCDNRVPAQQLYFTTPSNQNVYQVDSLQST
Chain of Voltage-gated potassium channel subunit beta-2 (Rattus norvegicus) (P62483 whole entry, looked up): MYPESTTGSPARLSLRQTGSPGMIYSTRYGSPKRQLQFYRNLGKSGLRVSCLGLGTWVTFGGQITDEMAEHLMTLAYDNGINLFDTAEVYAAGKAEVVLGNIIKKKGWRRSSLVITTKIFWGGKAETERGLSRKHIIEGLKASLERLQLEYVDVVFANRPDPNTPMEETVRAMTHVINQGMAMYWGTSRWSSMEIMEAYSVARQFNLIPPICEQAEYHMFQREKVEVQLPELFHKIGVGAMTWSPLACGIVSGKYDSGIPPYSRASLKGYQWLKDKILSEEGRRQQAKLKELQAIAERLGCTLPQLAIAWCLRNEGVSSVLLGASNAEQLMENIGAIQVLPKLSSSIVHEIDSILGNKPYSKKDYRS
Chain of Alpha-2C adrenergic receptor (Homo sapiens) (P18825 whole entry, looked up): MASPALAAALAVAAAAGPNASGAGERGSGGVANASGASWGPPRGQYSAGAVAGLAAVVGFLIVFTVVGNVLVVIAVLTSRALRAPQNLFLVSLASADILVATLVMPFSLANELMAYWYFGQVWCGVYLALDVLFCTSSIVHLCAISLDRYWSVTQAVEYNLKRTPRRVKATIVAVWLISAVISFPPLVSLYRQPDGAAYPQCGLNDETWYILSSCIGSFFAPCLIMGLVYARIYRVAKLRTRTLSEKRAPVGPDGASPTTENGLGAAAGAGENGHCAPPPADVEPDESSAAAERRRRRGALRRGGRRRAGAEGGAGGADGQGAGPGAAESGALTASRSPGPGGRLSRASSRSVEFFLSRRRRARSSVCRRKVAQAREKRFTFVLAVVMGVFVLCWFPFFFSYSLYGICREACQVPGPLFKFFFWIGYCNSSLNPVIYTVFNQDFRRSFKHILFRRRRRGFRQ

Compound	cell count [1]	inhibition [1]	inhibition [2]	nuclei count [2]	z-score [3, 10]	z-score [3, 11]	z-score [3, 12]	inhibition [4]	fluorescence slope [5]	NADPH fluorescence slope [6]	slope [7]	outcome [8]	inhibition [9]
COCc1cc(=O)[nH]c(Nc2nc3ccc(C)cc3o2)n1	568	-19% (inactive)	-52.2% (inactive)	156%	0.289	0.499	-0.0408	-3.97% (inactive)	-0.463 (inactive)	-4.8e-05 (inactive)	0.00626 (inactive)	inactive	2.95% (inactive)
COc1ccccc1-c1nn2c(-c3ccc(C(C)(C)C)cc3)nnc2s1	509	-5.2% (inactive)	-76.5% (inactive)	110%	-0.995	-1.37	-0.665	-7.86% (inactive)	-0.42 (inactive)	-3.3e-05 (inactive)	0.0128 (inactive)	inactive	19.8% (inactive)
CCOC(=O)c1cc2c(=O)n3cccc(C)c3nc2n(C)c1=N	622	-8.8% (inactive)	-51.9% (inactive)	142%	1.38	-1.25	-0.0406	6.04% (inactive)	-0.436 (inactive)	-8.5e-05 (inactive)	0.00241 (inactive)	inactive	119% (active)
Cc1ccc(-n2c(=O)c3c4c(sc3n3c(C)nnc23)COC(C(C)C)C4)cc1 (stereo not drawn)	551	-2.6% (inactive)	-1.3% (inactive)	122%	0.656	-0.667	-0.392	9.82% (inactive)	-0.411 (inactive)	2.1e-05 (inactive)	0.00541 (inactive)	inactive	49.1% (inactive)
CCN(CC)CCCn1c(C)cc2c(c1=O)C(c1ccccc1)C(C#N)=C(N)O2 (stereo not drawn)	417	11.8% (inactive)	-54.2% (inactive)	140%	-0.637	0.212	1.28	0.671% (inactive)	-0.395 (inactive)	-3.1e-05 (inactive)	0.0067 (inactive)	inactive	-1.93% (inactive)
Cc1nnc2n(-c3ccccc3)c(=O)c3c4c(sc3n12)CC(C)CC4 (stereo not drawn)	573	-1.3% (inactive)	37.3% (inactive)	92.6%	-0.0616	0.767	-0.493	16.1% (inactive)	-0.396 (inactive)	1.3e-06 (inactive)	0.00538 (inactive)	inactive	-24.5% (inactive)
Cc1ccccc1OCc1nc2ccccc2c(=O)n1NC(=O)c1ccco1	346	-13.7% (inactive)	-57% (inactive)	104%	0.846	0.49	-1.53	19.3% (inactive)	-0.498 (inactive)	-1.5e-05 (inactive)	0.00616 (inactive)	inactive	24.1% (inactive)
COC(=O)c1cc2c(=O)n3cccc(C)c3nc2n(Cc2cccnc2)c1=N	626	-15% (inactive)	-113% (inactive)	159%	2.59	-0.798	-0.054	25.7% (inactive)	-0.523 (inactive)	-3.6e-05 (inactive)	0.00531 (inactive)	inactive	32.4% (inactive)
CCOC(=O)C1CCCN(c2nc3ccccc3nc2C(C#N)C(=O)OCCOC)C1 (stereo not drawn)	542	-14.7% (inactive)	-102% (inactive)	160%	0.574	2.29	-0.983	4.72% (inactive)	-0.48 (inactive)	-4.8e-05 (inactive)	0.0042 (inactive)	active; weak signal in gallbladder and intestine	6.3% (inactive)
COc1ccc(OC)c2c(N)c(C#N)c(C(F)(F)C(F)(F)F)nc12	295	-8.5% (inactive)	9% (inactive)	85.5%	1	-1.13	-0.419	21% (inactive)	-0.402 (inactive)	-3.3e-05 (inactive)	0.00519 (inactive)	inactive	-13.9% (inactive)
COc1ccc(-c2oc3ncn4nc(Cc5ccccc5)nc4c3c2-c2ccc(OC)cc2)cc1	561	-7.8% (inactive)	-106% (inactive)	175%	0.18	0.751	0.443	-6.06% (inactive)	-0.319 (inactive)	-1.7e-05 (inactive)	0.0116 (inactive)	inactive	-5.31% (inactive)
N#CC1=C(C=Nc2ccccc2O)CCC1	643	-12.1% (inactive)	-13.8% (inactive)	163%	-1.7	-0.376	2.01	-8.95% (inactive)	-0.416 (inactive)	-6.1e-05 (inactive)	0.00456 (inactive)	inactive	11.8% (inactive)
CN(C)C/C(Cl)=C(\Cl)c1ccccc1	584	-0.1% (inactive)	-20.3% (inactive)	159%	-1.42	-0.391	0.439	4.25% (inactive)	-0.53 (inactive)	-6.5e-05 (inactive)	0.00503 (inactive)	inactive	10.7% (inactive)
CCOC(=O)c1[nH]c2cc3c(cc2c1NC(=O)CN1CCC2(CC1)OCCO2)OCO3	466	-3.8% (inactive)	7.6% (inactive)	111%	0.45	1.98	-0.82	22.8% (inactive)	-0.0748 (inactive)	5.8e-07 (inactive)	0.00639 (inactive)	inactive	-16.4% (inactive)
CCCCOc1nc2ccccc2nc1C(C#N)C(=O)NC1CCCCC1 (stereo not drawn)	320	-10.2% (inactive)	-124% (inactive)	151%	-1.21	0.194	1.47	-15.8% (inactive)	-0.41 (inactive)	-0.00013 (inactive)	0.00654 (inactive)	inactive	1.58% (inactive)
CCC1(C)Cc2c(sc3[nH]c(=O)[nH]c(=O)c23)CS1 (stereo not drawn)	666	-8.2% (inactive)	-11.4% (inactive)	170%	0.81	-1.43	-0.857	1.75% (inactive)	-0.519 (inactive)	-4.7e-05 (inactive)	0.00488 (inactive)	inactive	2.21% (inactive)
COc1ccccc1C1/C(=C(/O)c2cnn(-c3ccccc3)c2C)C(=O)C(=O)N1CCN(C)C (stereo not drawn)	498	-0.5% (inactive)	-189% (inactive)	132%	0.414	-0.415	-0.719	10.5% (inactive)	-0.558 (inactive)	-7e-05 (inactive)	0.00448 (inactive)	inactive; toxic	-1.15% (inactive)
CC(=O)c1cc(C#N)c(SCc2ccncc2)nc1C	591	-18.5% (inactive)	40% (inactive)	122%	1.87	-0.619	1.67	-2.29% (inactive)	-0.548 (inactive)	-8.8e-06 (inactive)	0.00573 (inactive)	inactive	-20.5% (inactive)
CC1(C)Cc2c(oc3ncn4ncnc4c23)CO1	587	-8.9% (inactive)	-143% (inactive)	102%	-0.312	-1.57	0.382	13.2% (inactive)	-0.569 (inactive)	-8.8e-05 (inactive)	0.00443 (inactive)	inactive	18.4% (inactive)
CSc1nc2sc3c(c2c2nnnn12)CC(C)(C)OC3	661	-6.7% (inactive)	-16.2% (inactive)	187%	-1.26	1.03	0.586	-5.89% (inactive)	-0.496 (inactive)	-6.6e-05 (inactive)	0.00446 (inactive)	inactive	16.5% (inactive)
CCOc1cccc(-c2nnc3sc(-c4cccs4)nn23)c1	464	-0.1% (inactive)	-85.6% (inactive)	99.8%	-0.8	1.1	0.15	-2.47% (inactive)	-0.456 (inactive)	-6.5e-05 (inactive)	0.00982 (inactive)	inactive	18.9% (inactive)
